Bioassay records as filed in PubChem.
T cell modulator = modulators of CD8 T cell-vesicle binding, primary screen, mouse 2C CD8+ T cells, flow cytometry; 2C CD8+ T cell-vesicle binding; active compounds read low; response (vesicle binding), % at 7 µM; 330,000 compounds, 0.068% hits;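 active = response, share of CD8 T cells binding vesicles, and their 90th percentile fluorescence all below set limits, cut at about 80% in these data, passing the limit was not always enough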;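 also: values below 100% mean blocked vesicle binding to the CD8+ T cells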
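Material: 2C TCR transgenic mouse naive CD8+ T cells, MACS-purified. Also added: QL9-charged Drosophila Ld/ICAM-1/B7-1 vesicles. Timing: binding 1.5 h at 37 °C. Measured by: high-throughput flow cytometry with anti-B7-1 and anti-CD8 staining. Read-out: percent CD8+ FL2 mean versus row control. Controls: Unloaded micro-vesicles (low), QL9 vesicles with 0.7% DMSO (high).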
Arrestin-AP2 inh = inhibitors of beta-arrestin/AP2 binding, primary screen, biochemical, GPCR trafficking, flow cytometry. FITC-arrestin peptide / GST-AP2 beads; AP2 beta2 appendage carries R879A mutation. inhibition, % at 10 µM. 340,000 compounds, 0.31% hits. beta-arrestin 1 C-terminal peptide binding to AP2 beta2-adaptin appendage (human);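 active = inhibition above a set limit, near 3 SD of compounds lacking own fluorescence, cut at about 54% in these data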;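 also: plate controls were DMSO wells for no effect and 5 µM unlabelled arrestin peptide for full effect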
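Material – GST-tagged AP2 beta2-adaptin appendage (R879A) on 4 µm glutathione beads · Probe or stimulus – fluorescein-tagged arrestin peptide at 50 nM final · Timing – 12 min plus 1 h, RT · Detection – bead flow cytometry, FITC channel · Read-out basis – inhibition as reduced fluorescein signal on beads, percent · Medium – PBS plus Tween 20 (0.05%) and BSA (0.1%)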
V-ATPase pHluor = regulators of yeast V-ATPase proton pumping, primary screen, pHLuorin cytosolic pH fluorescence | response, % at 10 µM | 350,000 compounds, 0.37% hits | S. cerevisiae | AID 504577, 2011; in the data active = response mostly above about 7.3%, no sharp cut-off; inactive = mostly below about 5.4%; also: actives read high
MIN6 prolif = inducers of MIN6 beta-cell proliferation, primary screen, ATP luminescence, uHTS; MIN6 cells proliferation, ATPlite luminescence, 48 h; cells starved in 0.2% serum; 100% = growth in 10% serum; proliferation, % at 10 µM; 330,000 compounds, 0.29% hits; AID 2380, 2010;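 active = compounds whose signal lies at least 3.5 SD above the mean of all wells on their plate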;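 also: 0% = DMSO-treated cells in low-serum medium and 100% = 10% serum control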
NTR1 agonist = agonists of human NTR1, primary screen, imaging, U2OS cells, beta-arrestin-GFP, high content. 330,000 compounds, 0.17% hits. Neurotensin receptor type 1 (Homo sapiens), P30989. NTR1-U2OS beta-arrestin-GFP spot imaging, agonist mode. activation, % at 20 µM. AID 493036, 2011;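 active = activation at or above 40% of the spot to cytoplasm intensity ratio, with at least 20 cells analyzed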;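 also: 0% = DMSO without peptide and 100% = 100 nM NTR1 peptide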
Xi reactivation = activators of inactive X chromosome reactivation, primary screen, imaging, XiGFP fibroblasts, GFP high-content imaging, set 2; XiGFP mouse fibroblasts, % GFP-positive cells imaging, 3 d; cells co-treated with 5-aza-dC sensitizer; scaled so ellipticine positive control = 100%; AID 743238, 2013; 360,000 compounds, 0.055% hits; activation, % at 7.58 µM;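 active = mean normalized replicate activation at least 10% and every replicate at or above 10%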;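 also: 0% = median of on-plate neutral control wells and 100% = ellipticine 6 µM median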
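Assay system: SV40-immortalized XiGFP fibroblast cells, line 68-5-11; buffer or medium: DMEM plus 5-aza-dC sensitizer; compound: one concentration, pinned; timing: compounds 3 days, fix/stain 15 min at room temperature; benchmarks: positive control ellipticine, 6 µM final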
Arr-AP2 CP1 = inhibitors of arrestin peptide binding to AP2, confirmation, biochemical, cherry pick 1, flow cytometry beads; GST-AP2 beads, FITC arrestin peptide binding; GST-fused beta2-adaptin appendage, R879A mutant; shares compounds with Arrestin-AP2 inh; 1,300 compounds, 2% hits; inhibition, % at 10 µM;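 active = inhibition above a set limit, roughly 3 SD of non-fluorescent compound noise, cut at about 38% in these data; inactive = inhibition at or below that limit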;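 also: loss of bead fluorescence from 50 nM FITC arrestin peptide bound to appendage; 0% = negative control wells and 100% = excess unlabelled arrestin peptide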
Target sequence (P63010 whole entry, looked up, the tested form may be a part, one chain of several): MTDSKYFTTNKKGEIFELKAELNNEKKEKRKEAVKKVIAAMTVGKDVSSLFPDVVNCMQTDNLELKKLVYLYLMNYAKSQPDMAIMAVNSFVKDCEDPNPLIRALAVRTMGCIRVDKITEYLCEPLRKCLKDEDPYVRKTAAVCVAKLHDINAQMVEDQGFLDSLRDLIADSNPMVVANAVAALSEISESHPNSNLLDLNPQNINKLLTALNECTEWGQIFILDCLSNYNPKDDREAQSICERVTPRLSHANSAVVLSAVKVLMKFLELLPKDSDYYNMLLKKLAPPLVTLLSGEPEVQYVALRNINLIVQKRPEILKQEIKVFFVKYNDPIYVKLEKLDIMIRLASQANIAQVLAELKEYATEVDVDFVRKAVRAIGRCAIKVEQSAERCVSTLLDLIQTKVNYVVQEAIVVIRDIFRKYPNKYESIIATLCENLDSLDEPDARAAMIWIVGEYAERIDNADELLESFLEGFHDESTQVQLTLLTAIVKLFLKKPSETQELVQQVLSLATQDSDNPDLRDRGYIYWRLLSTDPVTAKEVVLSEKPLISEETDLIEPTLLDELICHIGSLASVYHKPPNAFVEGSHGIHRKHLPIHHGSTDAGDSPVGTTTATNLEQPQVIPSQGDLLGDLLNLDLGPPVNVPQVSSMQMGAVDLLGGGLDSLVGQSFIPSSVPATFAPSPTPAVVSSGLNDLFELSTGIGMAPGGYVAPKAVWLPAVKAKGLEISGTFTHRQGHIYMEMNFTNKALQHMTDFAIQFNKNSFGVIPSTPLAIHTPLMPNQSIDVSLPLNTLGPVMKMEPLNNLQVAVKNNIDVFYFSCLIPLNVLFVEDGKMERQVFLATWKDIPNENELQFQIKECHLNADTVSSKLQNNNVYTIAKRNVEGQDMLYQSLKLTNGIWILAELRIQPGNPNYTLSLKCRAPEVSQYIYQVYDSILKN
GST-FITC bead = GST-fluorescein capture on glutathione beads, confirmation, artefact control for arrestin-AP2 inhibitor project, biochemical, cherry pick 1, flow cytometry; shares compounds with Arrestin-AP2 inh; GST-fluorescein binding to GSH beads, fluorescence, counter-screen; inhibition, % at 10 µM; 1,300 compounds, 2% hits; AID 588338, 2011;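 active = inhibition above 50%, about 3 SD of the inhibition seen with non-fluorescent compounds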;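 also: fluorescein maleimide labelled GST captured on 4 micron glutathione beads; higher means more loss of bead fluorescence from quenching or blocked binding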
The depositor's hits bear a star; i = inactive; / = no result given. An excerpt weighted towards active compounds, which were near 0.89% of everything screened.

SMILES	T cell modulator	Arrestin-AP2 inh	V-ATPase pHluor	MIN6 prolif	NTR1 agonist	Xi reactivation	Arr-AP2 CP1	GST-FITC bead
CC1CCN(C(=O)c2cc(S(=O)(=O)N3CCOCC3)ccc2N2CCCC2)CC1	320.1	25.9	-1.1	-2.3	-1.9	0.1	0.9	-6.9
CCOC(=O)CCCNC(=O)COC(=O)c1cccc(F)c1	256.1	14.6	-1.4	1.0	0.7	0.1	/	/
O=C(NC1CCS(=O)(=O)C1)c1cccc(Br)c1 (centres undefined)	416.4	1.0	1.8	5.5	-0.3	-0.3	/	/
CCOc1ncccc1C(=O)Nc1ccccc1N1CCOCC1	274.7	2.1	2.4	-2.9	0.8	0.2	/	/
O=C(C1CCN(S(=O)(=O)c2cc(Cl)ccc2Cl)CC1)N1CCOCC1	707.3	56.0*	2.1	1.4	0.3	0.0	-1.9	-5.9
COc1cccc(CN(C)c2nc(-c3cccs3)nc3ccccc23)c1	645.3	55.0*	6.0	-5.6	4.8	0.1	-11.1	-3.4
CC1CCN(C(=O)c2ccc(S(=O)(=O)N3CCOCC3)cc2)CC1	339.1	-10.0	-4.6	0.0	-1.6	0.0	/	/
CN(Cc1cccc(F)c1)C(=O)c1ccc(S(=O)(=O)N2CCOCC2)cc1	475.2	62.8*	0.0	-4.2	1.4	0.4	-4.2	-7.1
CCOC(=O)/C(C#N)=C1/C=CN(Cc2ccccc2)C=N1	398.8	0.0	3.3	-2.0	0.3	/	/	/
COc1ccc(CN(C)C(=O)c2cc(S(=O)(=O)N3CCOCC3)ccc2N2CCCC2)cc1	i	5.7	-5.1	-2.3	1.0	0.4	-2.5	-3.9
Cc1ccc(SCCC(=O)N2CCCC2)cc1	195.0	-4.8	1.9	0.0	-0.6	/	/	/
COc1ccc(S(=O)(=O)N2CCCC(C(=O)N3CCCC3)C2)cc1OC (centres undefined)	592.8	69.1*	2.0	-1.5	0.0	-0.1	-8.6	-9.8
CCCCNc1c(-c2cccc(-c3ccc(OC)cc3)c2)nc2ccc(C)cn12	224.8	5.3	-1.4	-8.0	35.7	-0.1	/	/
CCOC(=O)C1=C(COC(=O)CC(C)c2ccccc2)NC(=O)NC1C (centres undefined)	278.0	-9.2	3.7	1.1	0.9	-0.1	2.6	2.9
Cc1noc(C)c1S(=O)(=O)Nc1ccc2c(c1)CC(=O)N([C@@H](C)CO)C[C@H](C)[C@@H](CN(C)Cc1ccc(C(=O)O)cc1)O2	/	/	/	/	/	0.5	/	/
C[C@H](O)C#Cc1ccc2c(c1)O[C@@H](CN(C)C(=O)C1CCC1)[C@@H](C)CN([C@@H](C)CO)S2(=O)=O	/	/	/	/	/	0.0	/	/
CCCC#Cc1ccc2c(c1)O[C@@H](CN(C)C(=O)C1CCCCC1)[C@@H](C)CN([C@@H](C)CO)S2(=O)=O	/	/	/	/	/	0.4	/	/
COc1ccccc1CNC(=O)C[C@H]1CC[C@H]2[C@@H](COC[C@@H](O)CN2Cc2cccc(-c3ccncc3)c2)O1	/	/	/	/	/	0.0	/	/
Nc1c(C(=O)NCc2cccs2)nnn1CC(=O)Nc1cccc(Cl)c1	290.9	99.1*	-2.3	-2.3	-1.4	0.2	15.9	21.1
